# An excerpt weighted towards active compounds, which were near 3% of everything screened.
# S100A4 MyoIIA – inhibitors of S100A4-myosin IIA peptide binding, primary screen, biochemical, fluorescence polarization, TAMRA-MyoIIA peptide; inhibition, % at 10.7 µM; 0.14% of 360,000 active; AID 652163, 2013;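 active = mean inhibition of at least 70% across replicates, with every replicate also reaching that level; inconclusive = mean inhibition reaches 70% but some replicates fall short; inactive = mean inhibition below 70%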
# Target sequence (P26447 whole entry, looked up): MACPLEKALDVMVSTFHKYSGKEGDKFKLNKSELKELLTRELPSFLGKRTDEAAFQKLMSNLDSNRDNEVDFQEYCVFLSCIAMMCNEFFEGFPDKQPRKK
#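 Test system – S100A4 monomer (human) · Compound – single-point compound testing · Schedule – 5 min incubation before reading · Probe or stimulus – TAMRA-labelled myosin IIA heavy-chain peptide probe, 5 nM · Benchmarks – neutral control DMSO, positive control TFP · Medium – Calcium-containing HEPES buffer, pH 7.2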
# PGC1a acetyl inh – inhibitors of PGC1a acetylation signal, primary screen, cell-based, U2OS, AlphaScreen, inhibitor mode; AlphaScreen anti-acetyl-lysine; with virally co-expressed GCN5 acetyltransferase; inhibition, % at 15.6 µM; 0.17% of 350,000 active;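 active = every replicate shows inhibition of at least 40%; inconclusive = mean inhibition at least 40% but some replicate below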
# C2C12 statin – suppressors of statin myotoxicity in C2C12 myotubes, primary screen, cell-based, single point, plate reader; 0.78% of 330,000 active; C2C12 myotubes + simvastatin, ATP luminescence, 48 h; scaled: DMSO 0, geranylgeraniol control 100; rescue of ATP level, % at 7.49 µM; AID 602340, 2012;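 active = mean ATP rescue above about 67%, or every replicate alone reaching that limit, limit read from the data, passing the limit was not always enough; inconclusive = no clear call, values can overlap the other calls; inactive = mean under the limit and some replicate under it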;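 also: myotubes were challenged with 10 µM simvastatin during compound exposure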
# rRNA inh HTS – reduced GFP signal of wild-type E. coli, primary screen, bacterial rRNA inhibitor project, GFP/RFP fluorescence, OD600, single point | GFP signal change (wild-type ribosome), % (test concentration not listed) | AID 720706, 2013 | 1.6% of 350,000 active | E. coli WT GFP vs humanized-ribosome RFP mutants, 24 h; hits give low values; DMSO median 0, no signal -100;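 active = significant combined selectivity score with lowered wild-type GFP, culture density cut under 30%, mutant RFP and density less affected; inactive = any of these conditions unmet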
# Cneo AK release – Cryptococcus neoformans cell lysis inducers, primary screen, AK release luminescence, single concentration; lysis activity, % at 15 µM; C. neoformans lysis, adenylate kinase release luminescence, 4 h; normalised: neutral wells 0, clomiphene wells 100; 0.2% of 360,000 active; AID 651654, 2012;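 active = mean lysis activity across replicates of at least 80%, whatever share of replicates individually reach that level; inactive = mean lysis activity below 80%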
#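 read-out = cell lysis signal | test system = log-phase Cryptococcus neoformans yeast cells | input = cells at 5 × 10^6 per mL | medium = fresh YPD growth medium | signal = luminescent adenylate kinase detection reagent | timing = 4 h at 37 °C static, read 1 h later | dosing = single dose | controls = Clomiphene as positive lysis control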
# SIRT5 block – SIRT5 desuccinylase inhibitors, primary screen, biochemical, fluorescence imaging, single point, set 5 | NAD-dependent protein deacylase sirtuin-5, mitochondrial (Homo sapiens), Q9NXA8 | Purified SirT5, succinyl-peptide AMC, trypsin-coupled fluorescence | inhibition, % at 15 µM | 1.1% of 330,000 active | AID 652115, 2013; in the data active = inhibition above about 15%; inconclusive = no clear call, values can overlap the other calls
# Target sequence (Q9NXA8 whole entry, looked up): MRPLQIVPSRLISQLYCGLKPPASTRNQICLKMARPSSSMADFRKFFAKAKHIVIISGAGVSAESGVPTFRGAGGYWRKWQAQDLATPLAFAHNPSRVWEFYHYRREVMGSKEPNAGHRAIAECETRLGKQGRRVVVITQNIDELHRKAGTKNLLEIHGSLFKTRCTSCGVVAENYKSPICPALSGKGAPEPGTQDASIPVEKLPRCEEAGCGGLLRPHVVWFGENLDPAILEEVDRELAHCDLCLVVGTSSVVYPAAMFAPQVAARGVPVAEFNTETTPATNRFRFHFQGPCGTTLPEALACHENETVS
# AID977621 – growth inhibition of wild-type GFP E. coli, dose response, H69 mutant RFP, cherry-pick. E. coli wild-type GFP strain growth, fluorescence, 24 h. 1,900 tested, under 10 active. shares compounds with rRNA inh HTS. activity change, negative = inhibition at 50 µM;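 active = Wild-type ribosome reporter drop at least double the humanized mutant ribosome reporter drop, growth loss under a set limit; inconclusive = no clear call, values can overlap the other calls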;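 also: wild-type GFP and H69 mutant RFP strains grown together 50/50 in each well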
# AID977628 – E. coli growth inhibition, wild-type GFP versus h24 humanized RFP strain, dose response, h24 mutant RFP vs wild-type GFP, cherry-pick; shares compounds with rRNA inh HTS; E. coli WT GFP strain growth, fluorescence, 24 h; activity change, negative = inhibition at 50 µM; 1,900 tested, under 10 active; AID 977628, 2014;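 active = compound lowering the normal-ribosome reporter at least twice as much as the humanized-ribosome reporter, growth loss under a set limit; inconclusive = no clear call, values can overlap the other calls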;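 also: wild-type GFP and h24 humanized RFP strains co-cultured 1 to 1 per well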
# Numbers stand for hits; - = inactive; ? = inconclusive; . = no result shown; ! = not confirmed by another sample.
SMILES,S100A4 MyoIIA,PGC1a acetyl inh,C2C12 statin,rRNA inh HTS,Cneo AK release,SIRT5 block,AID977621,AID977628
CCCN(Cc1ccco1)S(=O)(=O)c1ccc(OC)c(OC)c1,-,.,-,-20.1,.,-,-,-
O=S(=O)(Nc1ccccc1N1CCCCC1)c1cccs1,-,-,.,-33,-,-,-,-
C[C@@H]1CN([C@@H](C)CO)S(=O)(=O)c2ccc(-c3cncnc3)cc2O[C@H]1CN(C)C(=O)Cc1ccccc1,-,-,-,-,-,-,.,.
CNC[C@H]1Oc2ccc(NC(=O)Nc3ccccc3)cc2CC(=O)N([C@@H](C)CO)C[C@H]1C,-,-,-,-,-,-,.,.
C[C@@H]1CN([C@@H](C)CO)C(=O)c2cccc(NC(=O)c3ccncc3)c2O[C@@H]1CN(C)C(=O)Nc1ccc(C(F)(F)F)cc1,-,-,-,-,-,-,.,.
C[C@H]1CN([C@@H](C)CO)C(=O)c2cc(NC(=O)Cn3cnnn3)ccc2O[C@@H]1CN(C)Cc1ccc(Oc2ccccc2)cc1,-,-,-,-,-,-,.,.
Cc1cccc(N2Cc3ccc(Br)cc3C2)c1,-,.,.,-21,.,-,-,-
O=C(Nc1ccc(C(=O)Nc2ccccc2Cl)cc1)c1cccnc1,-,.,-,-20,-,-,-,-
C[C@H]1CCCCO[C@H](CN(C)C(=O)Nc2ccc3c(c2)OCO3)[C@@H](C)CN([C@@H](C)CO)C(=O)c2cc(NC(=O)Nc3cccc4ccccc34)ccc2O1,-,-,-,-,-,-,.,.
COc1ccc2c3c(n(C)c2c1)[C@H](CO)N(C(=O)NC(C)C)CC31CCN(CC2CC2)CC1,-,.,.,-,.,-,.,.
COc1ccc(N(CCC(=O)O)S(=O)(=O)c2ccc(C)cc2C)cc1,-,.,.,-17.1,.,-,-,-
CCc1ccc(NC(=O)CCc2c(C)nn(-c3ccc(N4CCCCC4)nn3)c2C)cc1,-,-,-,-23,-,-,-,?
COc1ccc(NC(=O)Nc2cccc3c2O[C@H](CN(C)S(=O)(=O)c2ccc(Cl)cc2)[C@@H](C)CN([C@@H](C)CO)C3=O)cc1,-,-,-,-,-,-,-,-
COc1ccc(N2CCN(S(=O)(=O)c3ccc(OC)cc3)CC2)cc1,-,-,-,-,-,-,.,.
Cc1ccc(C(=O)c2ccccc2C(=O)OCC(=O)NC(C)(C)C)cc1,-,-,-,-20,-,-,-,.
COc1ccc(-c2noc(=O)n2Cc2ccccc2Cl)cc1,-,-,-,-15.2,-,-,.,-
CC(=O)c1sc(NC(=O)c2c(F)cccc2F)nc1-c1ccccc1,-,-,-,-,-,-,.,.
CN(C)S(=O)(=O)c1cccc(NC(=O)c2ccc3c(c2)S(=O)(=O)N=C2CCCCCN23)c1,-,-,-,-20,-,-,-,-
C[C@@H]1CN([C@@H](C)CO)S(=O)(=O)c2ccc(Br)cc2O[C@H]1CN(C)C(=O)c1ccccc1,-,-,-,-18!,-,-,-,-
C[C@@H]1CN([C@H](C)CO)S(=O)(=O)c2ccc(C3=CCCC3)cc2O[C@@H]1CN(C)Cc1cncnc1,-,-,-,-,-,-,.,.
COc1ccc(C2=C(c3ccccc3)OC(OC)c3cc(F)ccc32)cn1 (stereo not drawn),-,.,.,-,.,-,.,.
CC1CCN(C2=C(NS(=O)(=O)c3ccc(Cl)cc3)C(=O)c3ccccc3C2=O)CC1,-,-,-,-,-,-,.,.
Cc1cc(NC(=O)CCN2C(=O)C3C4C=CC(C4)C3C2=O)ccc1Br (stereo not drawn),-,-,-,-21.4,-,-,-,-
O=C(Nc1ccc2nc(-c3cccnc3)[nH]c2c1)c1ccco1,-,-,-,-31,-,-,-,.
CCCNC(=O)N1[C@@H]2CN(C(=O)C3CCOCC3)c3ccccc3[C@@H]2[C@@H]1CO,-,-,-,-,-,-,.,.
SMILES,S100A4 MyoIIA,PGC1a acetyl inh,C2C12 statin,rRNA inh HTS,Cneo AK release,SIRT5 block,AID977621,AID977628
COc1ccc(N2C(=O)C3C(c4ccc(C(=O)O)cc4)NC(Cc4ccccc4)(C(=O)O)C3C2=O)c([N+](=O)[O-])c1 (stereo not drawn),-,.,.,-19,.,-,-,-
CO[C@@H]1CN(C)C(=O)c2ccc(NC(=O)C3CCCC3)cc2OC[C@H](C)N(CC2CC2)C[C@@H]1C,-,-,-,-,-,-,.,.
C[C@@H]1CN([C@H](C)CO)S(=O)(=O)c2ccc(/C=C/c3ccccc3)cc2O[C@@H]1CN(C)C(=O)NC1CCCCC1,-,-,-,-,-,-,.,.
C[C@@H]1CCCCO[C@@H](CN(C)C(=O)Nc2ccc3c(c2)OCO3)[C@H](C)CN([C@@H](C)CO)C(=O)c2cc(NS(=O)(=O)c3ccc(F)cc3)ccc2O1,.,-,-,-,-,.,.,.
O=S(=O)(Nc1ccc(-c2cnco2)cc1)c1ccccc1,-,.,.,-25,.,-,-,.
CC(C)C(=O)NC(=S)/C=C1/N(C)c2ccccc2C1(C)C,-,-,.,-,.,-,.,.
Cc1ccc(C)c(-c2[nH]ncc2CN2CCCC(CO)(Cc3ccccc3C)C2)c1 (stereo not drawn),-,.,.,-30.4,.,-,-,.
CCN(C(=O)COC(=O)CCc1ccccc1)c1ccccc1,-,-,-,-34,-,-,.,-
CC(C)c1cc(C(=O)N2CCCC(C(=O)c3ccc4ccccc4c3)C2)on1 (stereo not drawn),-,.,-,-,-,-,.,.
C/C(N)=C(/C#N)C(=O)COC(=O)c1cc2c(s1)CCCC2,-,-,.,-,.,-,.,.
Cc1ccc(NC(=O)C2CCCN(c3ncnc4c3nc3n4CCCCC3)C2)cc1Cl (stereo not drawn),-,-,-,-18,-,-,-,?
Cc1noc(C)c1NC(=O)Nc1ccc2c(c1)C(=O)N([C@@H](C)CO)C[C@H](C)[C@H](CN(C)C(=O)Nc1ccc3c(c1)OCO3)OCCCC[C@H](C)O2,-,-,.,-,-,-,.,?
CC(OC(=O)COc1ccccc1)C(=O)NC1CCCC1 (stereo not drawn),-,-,-,-17.9,-,-,.,-
O=c1ccc(-c2ccc([N+](=O)[O-])cc2)nn1-c1ccccc1,-,-,-,-,.,-,.,.
CCOC(=O)c1cnc2c(c(C)nn2C)c1Oc1ccc(OC)cc1,-,-,-,-14,-,-,-,-
Cc1ccc(Cn2cnc3ccccc32)cc1,-,-,-,-25,-,-,-,-
